Laboratory results published in ChEMBL document CHEMBL2434834, “Synthesis of pyrido[2,1-a]isoquinolin-4-ones and oxazino[2,3-a]isoquinolin-4-ones: new inhibitors of mitochondrial respiratory chain” (Eur J Med Chem, 2013).

test: Inhibition of NADH oxidase in beef heart sub-mitochondrial particles by UV-spectrophotometric analysis; parameters: species or system Bos taurus
Summary of the method: (§1)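 Inverted beef-heart submitochondrial particles were made by extensive sonication of frozen-thawed mitochondria and stored at -70 °C at 28 mg/mL protein (Bradford). After incubation with inhibitor, particles were diluted to […] in 50 mM potassium phosphate pH 7.4 with 1 mM EDTA, at 22 °C with NADH. Aerobic NADH oxidation was followed at 340 nm (ε 6.22 mM⁻¹ cm⁻¹), with rates taken from the linear decrease at increasing inhibitor concentrations.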

| Compound | IC50 |
| --- | --- |
| COc1cc2c(cc1OC)-c1cc(-c3ccco3)cc(=O)n1CC2 | 12.5 µM |
| COc1cc2c(cc1OC)-c1cc(-c3ccccc3)cc(=O)n1CC2 | > 30 µM |
| C=C(C)[C@H]1Cc2c(ccc3c2O[C@@H]2COc4cc(OC)c(OC)cc4[C@@H]2C3=O)O1 [ROTENONE] | 0.0051 µM |

Results, then the molecule that gave them:

| IC50 | Compound |
| --- | --- |
| 8.23 µM | COc1cc2c(cc1OC)-c1cc(C)cc(=O)n1CC2 |
| 4.69 µM | COc1cc2c(cc1OC)-c1c(-c3ccccc3)c(C)cc(=O)n1CC2 |
| 4.24 µM | COc1cc2c(cc1OC)-c1c(-c3ccccc3Br)c(C)cc(=O)n1CC2 |
| 3.44 µM | Cc1cc2n(c(=O)c1)CCc1cc(O)c(O)cc1-2 |
| 1.53 µM | COc1cc2c(cc1OC)C1(Cc3ccccc3)OC(C)=CC(=O)N1CC2 (stereo not given) |
| 1.39 µM | COc1cc2c(cc1OC)C1(Cc3ccccc3Br)OC(C)=CC(=O)N1CC2 (stereo not given) |
| 1.36 µM | COc1cc2c(cc1OC)C1(C)OC(C)=CC(=O)N1CC2 (stereo not given) |
| 1.32 µM | COc1cc2c(cc1OC)C1(C)OC(c3ccccc3)=CC(=O)N1CC2 (stereo not given) |
| 0.9 µM | COc1cc2c(cc1OC)C1(C)OC(c3ccco3)=CC(=O)N1CC2 (stereo not given) |

test: Inhibition of NADH oxidase in beef heart sub-mitochondrial particles after 5 mins; parameters: species or system Bos taurus; summary of the method: as §1

| IC50 | Compound |
| --- | --- |
| 13 µM | CC(C)Cc1cnc(CC(C)C)c(=O)[nH]1 |
| 2.5 µM | COc1cc(O)c2nc3n(c(=O)c2c1)-c1ccccc1C(=O)N1CCC[C@@H]31 |
| 1.5 µM | COc1ccc2nc3n(c(=O)c2c1)-c1ccccc1C(=O)N1CCC[C@@H]31 |
